# Assay results published in paper PMC12316622 (EJNMMI Research, 2025).
# Counter-ions that a name gives are not always drawn.
# What was measured:
# T47D cells [1] = assay: Sensitivity to GRPR-mediated radionuclide therapy, T47D; type: cell-based, human; details: 50 MBq, 1 h, SRB after 6 days
# Procedure, shortened: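 T47D cells were pretreated 72 h with anthracycline or vehicle (0.4% DMSO), then regrown 24 h. Next, 3 × 10⁶ cells were seeded in T25 flasks and the following day exposed 1 h at 37 °C to 50 MBq/ml ¹⁷⁷Lu-labelled GRPR tracer, [¹⁷⁷Lu]Lu-DTPA (specificity control) or medium. Cells were scraped and re-seeded at 4 × 10³ per well, grown 6 days, then read by SRB. Density was taken versus medium-treated cells within each pretreatment group, from three independent experiments in triplicate.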
# PC-3 cells = assay: IC50 determination, SRB cell density assay, PC-3; type: cell-based; details: Homo sapiens
# Procedure, shortened: (§1)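 Cells were seeded in 96-well plates (PC-3 at 3 × 10³, T47D at 5 × 10³) and left overnight. They were exposed 72 h at 37 °C to increasing test compound concentrations with DMSO vehicle, washed, then regrown 48 h in fresh medium. Readout was by SRB: TCA fixation overnight, 0.5% SRB for 20 min, acetic acid washes, dye dissolved in 10 mM Tris, OD at 560 nm. Density was taken relative to untreated cells (100%). Runs were in triplicate, and IC50 came from a four-parameter nonlinear fit.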
# T47D cells [2] = assay: IC50 determination, SRB cell density assay, T47D; type: cell-based; details: Homo sapiens
# Procedure, shortened: as §1
# [3] = system: GRPR mRNA in PC-3 xenografts; assay: Ex-vivo GRPR mRNA expression in PC-3 xenografts; parameters: species or system NMRI-Foxn1 nu/nu mice; details: PC-3 xenografts after third cycle of DTX 5 mg/kg; RT-qPCR
# Procedure, shortened: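 PC-3 xenografts came from male nude mice given taxane 5 mg/kg or placebo (polysorbate-80 1:1 in 5% glucose) weekly for 3 weeks, N = 4. After the final SPECT/CT scan, each tumor was halved. One half was processed for GRPR mRNA by RT-qPCR and compared with placebo.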
# [4] = system: GRPR mRNA in T47D xenografts; assay: Ex-vivo GRPR mRNA expression in T47D xenografts; parameters: species or system NMRI-Foxn1 nu/nu mice; details: T47D tumors from DXR-treated animals (5 mg/kg, 2 cycles); RT-qPCR
# Procedure, shortened: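 T47D xenografts came from estradiol-supplemented female nude mice given anthracycline 5 mg/kg or placebo weekly for 2 weeks. After the last SPECT/CT scan, each tumor was halved. One half was used for GRPR mRNA by RT-qPCR against placebo.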
IC50 (PC-3 cells),IC50 (T47D cells [2]),Structure (SMILES),Cell density relative to medium-treated cells (T47D cells [1]; DXR-pretreated T47D cells),Cell density relative to medium-treated cells (T47D cells [1]; vehicle and DXR pretreated T47D cells),GRPR mRNA levels in xenografts versus placebo [3],GRPR mRNA expression in xenografts versus placebo [4]
–,–,O=C([O-])CN(CCN(CC(=O)[O-])CC(=O)[O-])CCN(CC(=O)[O-])CC(=O)[O-].[177Lu+3] [[^177Lu]Lu-DTPA],slightly higher compared to the other conditions,no effect was observed,–,–
14.1 ± 3.72 nM,0.94 ± 0.39 nM,"CC(=O)O[C@@]12CO[C@@H]1C[C@H](O)[C@@]1(C)C(=O)[C@H](O)C3=C(C)[C@@H](OC(=O)[C@H](O)[C@@H](NC(=O)OC(C)(C)C)c4ccccc4)C[C@@](O)([C@@H](OC(=O)c4ccccc4)[C@H]21)C3(C)C [DTX, anhydrous docetaxel]",–,–,similar,–
–,22.3 ± 7.04 nM,"COc1cccc2c1C(=O)c1c(O)c3c(c(O)c1C2=O)C[C@@](O)(C(=O)CO)C[C@@H]3O[C@H]1C[C@H](N)[C@H](O)[C@H](C)O1 [DXR, doxorubicin hydrochloride]",–,–,–,increased GRPR mRNA expression
